According to ChEMBL document CHEMBL1681732, “Synthesis and SAR of sulfoxide substituted carboxyquinolines as NK3 receptor antagonists” (Bioorg Med Chem Lett, 2011):
pEC50: −log10 of the molar value. Values after ≈ are worked out from the molar mass of the structure shown.

Experiments:
[1] = Equilibrium solubility of the compound; format: physicochemical
Neuromedin-K receptor = target: T1, Neuromedin-K receptor (Homo sapiens, UniProt P29371); experiment: Antagonist activity at human NK3 receptor expressed in CHO cells assessed as inhibition of senktide-induced calcium flux by FLIPR assay; format: functional, cell-based
T1 sequence (P29371 whole entry): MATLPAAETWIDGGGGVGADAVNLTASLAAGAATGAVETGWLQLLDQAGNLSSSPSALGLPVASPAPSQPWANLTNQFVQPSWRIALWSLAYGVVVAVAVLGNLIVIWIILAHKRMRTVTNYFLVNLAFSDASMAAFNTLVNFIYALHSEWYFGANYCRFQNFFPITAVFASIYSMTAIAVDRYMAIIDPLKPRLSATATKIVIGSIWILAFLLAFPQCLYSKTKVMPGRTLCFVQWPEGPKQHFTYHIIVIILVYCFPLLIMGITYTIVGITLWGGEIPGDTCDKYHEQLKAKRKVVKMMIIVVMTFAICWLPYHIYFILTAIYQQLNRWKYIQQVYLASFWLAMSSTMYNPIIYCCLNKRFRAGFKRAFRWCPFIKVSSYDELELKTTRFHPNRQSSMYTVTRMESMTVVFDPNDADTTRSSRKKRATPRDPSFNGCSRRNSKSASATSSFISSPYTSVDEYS
How it was run: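 FLIPR functional assay in CHO cells stably expressing human recombinant NK3 receptor. EC50 given as mean ± SEM (n ≥ 2), or as a single value where n = 1. Tested as 1:1 diastereomer mixtures unless marked as a single isomer.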

[2] = Intrinsic clearance in human liver microsomes assessed per mg of protein; format: ADME, Microsome
MDR1 [3] = experiment: (§1) Apparent permeability across MDCK cells expressing human MDR1; format: ADME, cell-based, Canis lupus familiaris; conditions: dog, MDCK-MDR1
How it was run: (§2)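 Permeability measured in MDCK cells expressing human MDR1. Papp is expressed in 10^-6 cm/s and reported together with the efflux ratio.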

Gerbillinae = experiment: Reversal of senktide-induced locomotor activity in ip dosed gerbil; format: functional
[4] = target: Voltage-gated inwardly rectifying potassium channel KCNH2 (Homo sapiens, UniProt Q12809); experiment: Inhibition of human ERG
Chain of Voltage-gated inwardly rectifying potassium channel KCNH2 (Q12809 whole entry): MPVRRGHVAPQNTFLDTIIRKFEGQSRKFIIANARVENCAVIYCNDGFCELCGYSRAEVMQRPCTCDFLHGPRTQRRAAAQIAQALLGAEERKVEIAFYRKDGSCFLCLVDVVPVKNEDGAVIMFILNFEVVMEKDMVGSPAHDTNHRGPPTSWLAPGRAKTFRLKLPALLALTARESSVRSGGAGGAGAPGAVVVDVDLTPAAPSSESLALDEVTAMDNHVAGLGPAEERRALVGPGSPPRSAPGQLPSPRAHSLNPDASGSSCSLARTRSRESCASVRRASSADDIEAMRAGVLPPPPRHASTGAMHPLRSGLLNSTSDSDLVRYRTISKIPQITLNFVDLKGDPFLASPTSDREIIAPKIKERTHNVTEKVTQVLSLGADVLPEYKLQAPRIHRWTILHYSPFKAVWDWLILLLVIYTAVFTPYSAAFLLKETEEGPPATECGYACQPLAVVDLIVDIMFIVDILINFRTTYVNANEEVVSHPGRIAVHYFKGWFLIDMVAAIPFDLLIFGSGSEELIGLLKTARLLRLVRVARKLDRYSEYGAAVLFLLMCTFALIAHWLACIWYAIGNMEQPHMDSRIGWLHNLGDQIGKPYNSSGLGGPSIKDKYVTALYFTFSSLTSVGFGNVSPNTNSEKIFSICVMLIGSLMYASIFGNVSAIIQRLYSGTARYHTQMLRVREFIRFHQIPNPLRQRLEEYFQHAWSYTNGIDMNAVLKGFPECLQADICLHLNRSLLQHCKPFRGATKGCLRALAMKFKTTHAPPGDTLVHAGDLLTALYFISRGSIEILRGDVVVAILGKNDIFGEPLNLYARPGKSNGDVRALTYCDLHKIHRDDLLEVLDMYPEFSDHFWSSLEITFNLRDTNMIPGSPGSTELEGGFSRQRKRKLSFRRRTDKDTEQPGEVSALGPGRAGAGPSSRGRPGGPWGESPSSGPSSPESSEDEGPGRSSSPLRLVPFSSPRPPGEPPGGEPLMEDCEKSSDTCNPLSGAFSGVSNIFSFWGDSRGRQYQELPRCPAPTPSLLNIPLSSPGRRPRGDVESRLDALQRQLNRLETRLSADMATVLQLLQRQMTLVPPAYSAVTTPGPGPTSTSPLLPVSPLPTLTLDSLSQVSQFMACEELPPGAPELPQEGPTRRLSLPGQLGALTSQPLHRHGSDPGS

MDR1 [5] = experiment: (§3) Efflux ratio of permeability in MDCK cells expressing human MDR1; format: ADME, cell-based, Canis lupus familiaris; conditions: dog, MDCK-MDR1; how it was run: as §2
[6] = Lipophilicity, log D of the compound; format: physicochemical; conditions: octanol/water
[7] = Half life in dog; format: ADME, organism-based, Canis lupus familiaris; conditions: in vivo
[8] = Plasma clearance in dog; format: ADME, organism-based, Canis lupus familiaris
[9] = Selectivity ratio of EC50 for human NK3 receptor to EC50 for NK2 receptor
[10] = Selectivity ratio of EC50 for human NK3 receptor to EC50 for NK1 receptor
[11] = Oral bioavailability in dog; format: ADME, organism-based, Canis lupus familiaris; conditions: in vivo
[12] = Half life in rat; format: ADME, organism-based; conditions: in vivo
[13] = Oral bioavailability in rat; format: ADME, organism-based; conditions: in vivo
[14] = Ratio of drug level in brain to plasma in rat at 3 umol/kg, iv after 1 hr; format: ADME, organism-based; conditions: brain and plasma, read-out: BPR
How it was run: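 Rat dosed iv at 3 µmol/kg. Total brain and plasma levels taken 1 h post dose, and their ratio reported.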

[15] = Clearance in rat plasma; format: ADME, organism-based
MDCK [16] = experiment: as §1; format: ADME, cell-based, Canis lupus familiaris; conditions: dog, mdck; how it was run: as §2
MDCK [17] = experiment: as §3; format: ADME, cell-based, Canis lupus familiaris; conditions: dog, mdck; how it was run: as §2

Structure (SMILES) | solubility thermodynamic [1] [µM] | pEC50 (Neuromedin-K receptor) | also measured
CC[C@H](NC(=O)c1c([S+](C)[O-])c(-c2cccc(F)c2)nc2ccccc12)c1ccccc1 (mixture of isomers) | 100 | 7.74 | 
CC[C@H](NC(=O)c1c([S+](C)[O-])c(-c2ccccc2)nc2cc(CN(C)C)ccc12)c1ccccc1 (mixture of isomers) | 460 | 7.06 | 
CC[C@H](NC(=O)c1c([S+](C)[O-])c(-c2ccccc2)nc2c(C)cccc12)c1ccccc1 (mixture of isomers) | 16 | 5.72 | 
CC[C@H](NC(=O)c1c([S+](C)[O-])c(-c2ccccn2)nc2ccccc12)c1ccccc1 (mixture of isomers) | 360 | 5.95 | 
C[S+]([O-])c1c(-c2ccccc2)nc2ccccc2c1C(=O)NC1(c2ccccc2)CC1 (racemic) | 1.3 (≈ 0.555 µg/mL) | 7.80 | 
CC[C@H](NC(=O)c1c([S+]([O-])CC)c(-c2ccccc2)nc2ccccc12)c1ccccc1 (mixture of isomers) | 170 | 8.16 | 
CC[C@H](NC(=O)c1c([S+](C)[O-])c(-c2ccc(F)cc2)nc2ccccc12)c1ccccc1 (mixture of isomers) | 88 | 7.32 | 
C[S+]([O-])c1c(-c2ccccc2)nc2ccccc2c1C(=O)N[C@H](c1ccccc1)C1CC1 (mixture of isomers) | 180 | 7.82 | 
CC[C@H](NC(=O)c1c([S+](C)[O-])c(-c2ccccc2)nc2cc(Br)ccc12)c1ccccc1 (mixture of isomers) | 15 | 8.29 | 
CC[C@H](NC(=O)c1c([S+](C)[O-])c(-c2ccsc2)nc2ccccc12)c1ccccc1 (mixture of isomers) |  | 8.74 | microsomal CLint [2]: 190 µL/min/mg
CC[C@H](NC(=O)c1c(C[S@@+](C)[O-])c(-c2ccccc2)nc2ccccc12)c1ccccc1 | 8 (≈ 3.54 µg/mL) | 8.74 | Papp (MDR1 [3]): 10 ×10⁻⁶ cm/s; ED50 (Gerbillinae): 22 µmol/kg; INH [4]: > 33 µM; microsomal CLint [2]: 5.2 µL/min/mg; efflux ratio (MDR1 [5]): 2.6; logD [6]: 3.5
CC[C@H](NC(=O)c1c([S+](C)[O-])c(-c2ccccc2)nc2cc(F)ccc12)c1ccccc1 (mixture of isomers) | 58 | 7.89 | 
C[S+]([O-])c1c(-c2ccccc2)nc2ccccc2c1C(=O)N[C@H](c1ccncc1)C1CC1 (mixture of isomers) |  | < 5.00 | solubility [1]: 99 µM
CC[C@H](NC(=O)c1c([S+](C)[O-])c(-c2ccccc2)nc2ccccc12)c1ccccc1 (mixture of isomers) |  | 8.31 | Papp (MDR1 [3]): 9.4 ×10⁻⁶ cm/s; solubility [1]: 230 µM; efflux ratio (MDR1 [5]): 2.7
CC[C@H](NC(=O)c1c([S+](C)[O-])c(-c2cccnc2)nc2ccccc12)c1ccccc1 (single isomer, unassigned) | 470 (≈ 202 µg/mL) | 6.16 | 
CC[C@H](NC(=O)c1c([S+](C)[O-])c(-c2ccccc2)nc2cc(N(C)C)ccc12)c1ccccc1 (mixture of isomers) | 44 | 6.67 | 
CC[C@H](NC(=O)c1c([S+]([O-])C(C)C)c(-c2ccccc2)nc2ccccc12)c1ccccc1 (mixture of isomers) | 83 | 7.80 | 
CC[C@H](NC(=O)c1c([S+](C)[O-])c(-c2ccccc2)nc2ccccc12)c1ccccn1 (mixture of isomers; 35a) | 420 | 7.11 | 
CC[C@H](NC(=O)c1c(CS(C)(=O)=O)c(-c2ccccc2)nc2ccccc12)c1ccccc1 (mixture of isomers) | 4 | 8.60 | Papp (MDR1 [3]): 11 ×10⁻⁶ cm/s; efflux ratio (MDR1 [5]): 3.1
CC[C@H](NC(=O)c1c(CSC)c(-c2ccccc2)nc2ccccc12)c1ccccc1 (mixture of isomers) | 2 | 7.46 | Papp (MDR1 [3]): 5.9 ×10⁻⁶ cm/s; efflux ratio (MDR1 [5]): 1.1

Structure (SMILES) | solubility thermodynamic [1] [µM] | pEC50 (Neuromedin-K receptor) | also measured
CC[C@H](NC(=O)c1c(S(C)(=O)=O)c(-c2ccccc2)nc2ccccc12)c1ccccc1 (mixture of isomers) | 36 | 7.85 | Papp (MDR1 [3]): 11 ×10⁻⁶ cm/s; efflux ratio (MDR1 [5]): 2.6
CC[C@H](NC(=O)c1c([S+](C)[O-])c(-c2cncs2)nc2ccccc12)c1ccccc1 (mixture of isomers) | 390 | 6.66 | 
CC[C@H](NC(=O)c1c([S+](C)[O-])c(-c2ccccc2)nc2c(F)cccc12)c1ccccc1 (mixture of isomers) | 160 | 8.09 | 
CC[C@H](NC(=O)c1c([S+](C)[O-])c(-c2ccccc2)nc2ccccc12)c1cccnc1 (mixture of isomers) | 350 | 7.13 | 
CC[C@H](NC(=O)c1c([S+](C)[O-])c(-c2ccccc2)nc2cc(Cl)ccc12)c1ccccc1 (mixture of isomers) | 34 | 8.11 | 
CC[C@H](NC(=O)c1c(C[S@+](C)[O-])c(-c2ccccc2)nc2ccccc12)c1ccccc1 | 53 (≈ 23.5 µg/mL) | 8.28 | Papp (MDR1 [3]): 9.9 ×10⁻⁶ cm/s; ED50 (Gerbillinae): 2 µmol/kg; INH [4]: > 33 µM; half-life [7]: 6.7 h; clearance [8]: 2.3 mL/min/kg; Ratio EC50 [9]: 170; microsomal CLint [2]: 8.4 µL/min/mg; Ratio EC50 [10]: > 660; efflux ratio (MDR1 [5]): 3.7; logD [6]: 3.5; bioavailability [11]: 89%
CC[C@H](NC(=O)c1c([S+]([O-])CC(=O)N(C)C)c(-c2ccccc2)nc2ccccc12)c1ccccc1 (mixture of isomers) | 52 | 7.92 | 
C[S+]([O-])c1c(-c2ccccc2)nc2ccccc2c1C(=O)N[C@H](c1ccncc1)C1CC1 (stereo in doubt; 33b) |  | < 5.03 | solubility [1]: 370 µM (≈ 163 µg/mL)
CC[C@H](NC(=O)c1c([S@+](C)[O-])c(-c2ccccc2)nc2ccccc12)c1ccccc1 | 270 (≈ 116 µg/mL) | 8.43 | Papp (MDR1 [3]): 28 ×10⁻⁶ cm/s; Activity (Gerbillinae): Dose-dependent effect; ED50 (Gerbillinae): 0.75 µmol/kg; INH [4]: > 33 µM; Ratio EC50 [9]: 1860; microsomal CLint [2]: 23 µL/min/mg; half-life [12]: 3 h; bioavailability [13]: 60%; Ratio EC50 [10]: > 2700; Kp at 1 h [14]: 0.4; clearance [15]: 60 mL/min/kg; efflux ratio (MDR1 [5]): 1.3; logD [6]: 3
CC[C@H](NC(=O)c1c([S+](C)[O-])c(-c2ccccc2)nc2cc(C)ccc12)c1ccccc1 (mixture of isomers) | 160 | 8.44 | 
CC[C@H](NC(=O)c1c([S+](C)[O-])c(-c2cscn2)nc2ccccc12)c1ccccc1 (mixture of isomers) | 41 | 6.96 | 
C[S+]([O-])c1c(-c2ccccc2)nc2ccccc2c1C(=O)NC1(c2ccccc2)CCC1 (racemic) | 4.5 (≈ 1.98 µg/mL) | 7.42 | 
CC[C@H](NC(=O)c1c(SC)c(-c2ccccc2)nc2ccccc12)c1ccccc1 (mixture of isomers) | < 1 | 7.44 | 
CC[C@H](NC(=O)c1c([S+](C)[O-])c(-c2ccccc2F)nc2ccccc12)c1ccccc1 (mixture of isomers) | 53 | 7.09 | 
CC[C@H](NC(=O)c1c(CC[S+](C)[O-])c(-c2ccccc2)nc2ccccc12)c1ccccc1 (mixture of isomers) | 360 | 8.48 | Papp (MDR1 [3]): 1 ×10⁻⁶ cm/s; efflux ratio (MDR1 [5]): 21
CC[C@H](NC(=O)c1c([S+](C)[O-])c(-c2ccccc2)nc2ccccc12)c1ccccn1 (mixture of isomers; 35b) |  | < 5.28 | solubility [1]: 460 µM
CC[C@H](NC(=O)c1c([S+](C)[O-])c(-c2cc[nH]n2)nc2ccccc12)c1ccccc1 (mixture of isomers) | 420 | 5.60 | 
CC[C@H](NC(=O)c1c([S+](C)[O-])c(-c2cccs2)nc2ccccc12)c1ccccc1 (mixture of isomers) | 47 | 8.77 | microsomal CLint [2]: 220 µL/min/mg
CC[C@H](NC(=O)c1c([S+](C)[O-])c(-c2ccccc2)nc2ccccc12)c1ccccc1 (stereo in doubt; 2b) |  | 6.62 | Papp (MDCK [16]): 17 ×10⁻⁶ cm/s; solubility [1]: 44 µM (≈ 18.9 µg/mL); Ratio (MDCK [17]): 2
CCOc1ccc2c(C(=O)N[C@@H](CC)c3ccccc3)c([S+](C)[O-])c(-c3ccccc3)nc2c1 (mixture of isomers) | 69 | 7.42 | 
